The list is not random: actives were taken first. Their share in the collection is about 4.9%.
NPY-Y2 antag: antagonists of human neuropeptide Y receptor Y2; 0.99% of 140,000 active; inhibition, % at 2.7 µM; NPY-Y2 expressing cells, antagonist mode; AID 793; P49146; in the data active = inhibition above about 17%;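 note: 0% = vehicle with agonist challenge and 100% = reference antagonist with challenge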
NPY Y1 blocker: NPY-Y1 (human) receptor antagonism; P25929; HEK293-CNG Y1 cells, membrane potential fluorescence; NPY at EC95, then isoproterenol; inhibition, % at 3.6 µM; 1% of 200,000 active;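 active = inhibition above the campaign mean inhibition of all tested compounds plus 3 SD, cut at about 20% in these data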;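 note: 0% = DMSO wells given NPY plus isoproterenol and 100% = isoproterenol alone without NPY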
Target sequence (P25929 whole entry, looked up): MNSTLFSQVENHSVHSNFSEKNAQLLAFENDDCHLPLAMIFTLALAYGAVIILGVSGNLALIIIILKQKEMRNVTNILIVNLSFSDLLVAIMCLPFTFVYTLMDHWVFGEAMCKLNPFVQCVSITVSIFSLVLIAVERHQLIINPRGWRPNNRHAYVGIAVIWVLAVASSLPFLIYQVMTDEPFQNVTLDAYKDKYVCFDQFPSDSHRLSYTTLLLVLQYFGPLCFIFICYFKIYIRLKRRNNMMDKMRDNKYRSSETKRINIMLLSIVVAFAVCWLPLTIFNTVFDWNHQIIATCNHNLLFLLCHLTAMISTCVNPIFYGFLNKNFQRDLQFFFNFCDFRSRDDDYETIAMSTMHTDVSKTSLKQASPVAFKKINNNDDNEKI
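Test system – HEK293 Y1/CNG channel cell line · Also added – NPY agonist 25 nM, then isoproterenol 1 µM plus Ro 20-1724 25 µM · Compound dosing – one concentration, 3.6 µM, in 0.4% DMSO · Schedule – compound incubation 1 h at room temperature, readout 45 min post-stimulation · Technique – fluorescence, membrane potential probe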
WT yeast gro inh: growth inhibition of WT yeast, mitochondrial fusion screen; mitochondrial fusion phenotypic screen, WT strain; inhibition, % at 10 µM; 2.1% of 190,000 active; in the data active = inhibition above about 58%; tested in S. cerevisiae
RAM inhibit: blocks the yeast RAM network; 1.8% of 190,000 active; S. cerevisiae dse1pr::URA3 reporter, 5-FOA growth OD615, 2 d; analog-sensitive cbk1-as2 kinase mutant strain; inhibition, % at 50 µM;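 active = inhibition above a set limit, 3 SD over mean compound inhibition, cut at about 8.4% in these data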;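 note: 0% = DMSO-only wells with no growth and 100% = 10 µM 1-NA-PP1 full growth; inhibition rescues growth on 5-FOA so higher OD means more RAM inhibition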
NPY-Y1 PAM-ag: human NPY-Y1 potentiation or agonism, primary screen | P25929 | NPY-Y1 expressing cells, potentiator/agonist activation | activation, % at 3.6 µM | 0.37% of 220,000 active | AID 1304; in the data active = activation above about 33%, passing the limit was not always enough;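 note: cells stimulated with NPY at EC10 then isoproterenol at EC100; 0% = low agonist plus stimulus and 100% = saturating agonist plus stimulus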
NPY-Y2 PAM-ag: human NPY-Y2 potentiation or agonism, primary screen; P49146; cells expressing NPY-Y2, potentiator/agonist read-out; activation, % at 3.6 µM; 0.45% of 220,000 active; in the data active = activation above about 27%;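 note: cells stimulated with NPY near EC25 plus isoproterenol at EC100; 0% = vehicle plus submaximal agonist and 100% = vehicle plus saturating agonist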
* = called active by the depositor; . = no result given.

SMILES	NPY-Y2 antag	NPY Y1 blocker	WT yeast gro inh	RAM inhibit	NPY-Y1 PAM-ag	NPY-Y2 PAM-ag
CC1CCN(S(=O)(=O)c2cccc(C(=O)N(Cc3ccccc3)c3ccccn3)c2)CC1	.	22*	12	1	-14	-17
CC(C(=O)Nc1ccc(N2CCOCC2)cc1)N1C(=O)c2ccccc2C1=O (configuration not stated)	4	-6	-9	1	15	16
COc1cccc(-c2nnc(SCC(=O)N3CCCc4ccccc43)o2)c1	11	10	3	8.5*	-65	-19
COc1cc(C(=O)Nc2cc(C)c(OCC(=O)N3CCOCC3)c(C)c2)cc(OC)c1OC	1	6	12	3	8	-10
Cc1ccc(NC2=CC(=O)C(=O)c3ccccc32)cc1	-2	-9	65*	1	-17	-10
CCOCCCNC(=O)NC12CC3CC(CC(C3)C1)C2	0	6	58*	0	-9	4
CC(/C=N/NC(=O)NC1CCCCC1)=C\c1ccccc1	.	13	43	3	0	-10
NC(=O)c1ccc(NC(=O)C2CC2)cc1	.	-7	5	1	-2	-5
C=CCNc1nc(=S)[nH]c2cc(OC)c(OC)cc12	.	8	-6	1	8	0
N#Cc1ccc(-c2ccccc2)nc1Sc1ccc(F)cc1	2	3	25	6	-37	-8
Cn1c(=O)[nH]c(Nc2ccc(F)cc2)c([N+](=O)[O-])c1=O	3	6	-5	1	-5	16
O=C(CN1C(=O)/C(=C/c2c(F)cccc2Cl)Oc2ccccc21)NCc1ccco1	.	-3	1	3	11	-6
Cn1nc(C(F)(F)F)c(-c2cccc(C(F)(F)F)c2)c1NC(=O)Nc1ccc(F)cc1	.	.	.	.	111*	102*
CCOC(=O)c1c(C)oc2c1c(CN1CCN(CCO)CC1)c(O)c1ccccc12	.	2	59*	5	-29	-6
Cc1noc2ncnc(N3CCN(c4cccc(Cl)c4)CC3)c12	.	12	61*	3	3	-2
CC(=O)Cn1ncc(Br)c(Br)c1=O	.	1	6	9.9*	5	-4
CCOc1ccc(-c2nc(N)ncc2Oc2cccc(OC)c2)c(O)c1	11	15	11	2	-19	-12
CC(C)C(OC(=O)c1nsc(Cl)c1Cl)C(=O)NCc1ccc2c(c1)OCO2 (configuration not stated)	5	8	1	4	-5	-8
COC(=O)CCCCC1SCC(NC(=O)c2ccccc2)C1OC(C)=O (configuration not stated)	.	6	-6	9.2*	-3	-1
CCOC(=O)c1c(C)n(C)c2ccc(O)c(CN3CCCCC3)c12	9	18	-2	1	0	10
O=C1c2ccccc2C(=O)N1CCCc1nc2ccccc2c(=O)n1-c1cccnc1	3	-2	2	-1	14	9
CN(CCc1nc2ccccc2[nH]1)Cc1nc(CC2CC2)no1	.	-6	6	0	3	12
CCCOC(=O)c1ccc(Oc2cn[nH]c2-c2ccc(OC)cc2O)cc1	4	-6	78*	5	3	26
CCOc1ccc(S(=O)(=O)N2CCN(C(=O)c3cc4c(s3)CCCC4)CC2)cc1	4	1	63*	4	-6	-8
CN(C)c1nc(-c2ccccc2)ncc1S(=O)(=O)c1ccccc1	.	5	14	1	9	-2
Cc1ccc(S(=O)(=O)NCCC(c2ccc(F)cc2)c2ccco2)cc1 (configuration not stated)	4	0	37	11*	31	12
O=c1[nH]c2cc(Cl)c([N+](=O)[O-])nc2[nH]1	18*	22*	10	1	-61	-15
Fc1ccc(CNC(=S)Nc2cccc(Cl)c2)cc1	0	-1	60*	1	23	11
